Assay results pooled from the literature.
Lines come from different studies, so protocols differ.
Target: Mitogen-activated protein kinase kinase kinase 20 (MAP3K20, Homo sapiens, UniProt Q9NYL2)

Structure (SMILES) | assay | conditions | remaining binding
Cc1cc(C)c(-n2ccn3nc(-c4cccnc4)cc23)cc1NC(=O)c1cc(C#N)cc(S(F)(F)(F)(F)F)c1 | cell-free assay, competition with immobilised ligand | 0.1 µM | 97.5%
C=CC(=O)N1CCC(C(=O)NCC(=O)N2CCN(c3nc(-c4cnc(N)nc4C(F)F)nc(N4CCOCC4)n3)CC2)CC1 | binding, competition with immobilised ligand | 1 µM | 100%
C[C@H]1CCN(c2nccc(-c3cnn4ncccc34)n2)C1 | binding | 1 µM | 97%
O=c1nc(-c2ccccn2)sc2ccccc12 | binding, competition with immobilised ligand | 1 µM | 87%
F[C@@H]1CCN(c2nccc(-c3cnn4ncccc34)n2)C1 | binding | 1 µM | 76%
c1cncc(-c2cccc(Nc3nccc(NC4CCCCC4)n3)c2)c1 | binding, competition with immobilised ligand | 10 µM | 93%
CC1CCCN1c1nccc(-c2cnn3ncccc23)n1 (stereo not shown) | binding | 1 µM | 100%
Cc1cnc(Nc2ccc(C(=O)N3CCC(N4CCCC4)CC3)cc2)nc1-c1cc2ccccc2s1 | binding, competition with immobilised ligand | 1 µM | 43%
Nc1ncc2c(n1)-c1c([nH]c3ccc(C#CC4CC4)cc13)CCCC2 | binding, competition with immobilised ligand | 1 µM | 93%
O=C(c1ccc(Nc2nccc(-c3cc4ccccc4s3)n2)cc1)N1CCC(N2CCCC2)CC1 | binding, competition with immobilised ligand | 1 µM | 69%
c1cnn2ncc(-c3ccnc(N4CCC45COC5)n3)c2c1 | binding | 1 µM | 100%
CCCOc1ccc([C@@H]2[C@@H](C(=O)O)[C@H](c3ccc4c(c3)OCO4)CN2CC(=O)Nc2c(CC)cccc2CC)cc1 | cell-free assay, competition with immobilised ligand | 1 µM | 100%
COc1cnc(Nc2cccc(S(N)(=O)=O)c2)nc1N1CCN(c2ccccc2)CC1 | binding, competition with immobilised ligand | 1 µM | 100%
COc1ccnn2ncc(-c3ccnc(N(C)C)n3)c12 | binding | 1 µM | 100%
CO[C@@H](C)c1c(Nc2ccc([C@@H](N(C)C(=O)C3CCS(=O)(=O)CC3)C(F)(F)F)cc2)cnc2cc(Cl)nn12 | cell-free assay, competition with immobilised ligand | 1 µM | 100%
O=C(NCC1CCOCC1)c1n[nH]cc1NC(=O)c1c(F)cccc1F | binding, competition with immobilised ligand | 1 µM | 100%
CN(C)c1nccc(-c2cnn3ncccc23)n1 | binding | 1 µM | 100%
C[C@@H](c1cccc(C#N)c1)n1cc(Cl)cc(C(N)=O)c1=N | cell-free assay, competition with immobilised ligand | 1 µM | 71%
O=C(c1ccc(Nc2ncc(Cl)c(-c3cc4ccccc4s3)n2)cc1)N1CCC(N2CCCC2)CC1 | binding, competition with immobilised ligand | 1 µM | 48%
O=C(O)[C@@H]1[C@@H](Cn2nnc3ccccc3c2=O)CC[C@H]1C(=O)c1ccc(OCCC2CCOCC2)cc1 | cell-free assay, competition with immobilised ligand | 1 µM | 91%
N[C@H]1CCN(c2nccc(-c3cnn4ncccc34)n2)C1 | binding | 1 µM | 99%
C[C@@H](c1ccc(-n2cnc3c(N)ncnc32)cc1)N1CCc2nn(C)c(Cc3ccccc3)c2C1=O | binding, competition with immobilised ligand | 0.1 µM | 58%
